# Measurements reported in PubChem BioAssay.
# The source made the active and inactive calls.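 Rule for the calls, unless noted: active = inhibition at or above 50% at 10 µM; inactive = inhibition below 50%.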
# Assays:
# [1] = inhibitors of TNFa-induced NFkB p65 translocation, primary screen, imaging, HUVEC, MLSMR starter and 10KST1 sets (AID 438;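 active = inhibition above 20% together with a positive visual image hit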;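 note: compound added about 3h40 before a 20 min TNFalpha stimulation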;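 for inhibition: signal is the nuclear over cytoplasmic p65 intensity ratio per well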); conditions: HUVEC TNFa-induced p65 nuclear translocation; cell count: measured here: nuclei count (cytotoxicity indicator), at 2.08 µM; inhibition: at 2 µM, stronger effect = higher value, 0% TNFa-plus-vehicle, 100% no-TNFa wells
# [2] = inhibitors of mutant huntingtin aggregation, primary screen, imaging, exon1htt(103Q)mCFP cells, high-content imaging (AID 483;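 active = visual image review flags a hit and inhibition of aggregation exceeds 20%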;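 note: compound exposure lasted 3 days before fixation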;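 for nuclei count: percent of the per-plate median nuclei count of sample wells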); conditions: exon1htt(103Q)mCFP cell line, aggregate imaging, at 2 µM; inhibition of aggregation: stronger effect = higher value; nuclei count: measured here: cell count, toxicity
# [3] = inhibitors of E-selectin induction by TNFa, primary screen, imaging, HUVEC, immunofluorescence, MLSMR starter and 10KST1 sets (AID 487;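 active = visually confirmed hit in the image check and inhibition above 20%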;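 for inhibition: signal is fraction of cell area covered by stained E-selectin grains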;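 for nuclei count: 100% = median nuclei count of all wells on the same plate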); conditions: HUVEC TNFalpha-induced E-selectin immunofluorescence imaging, at 2 µM; inhibition: stronger effect = higher value; nuclei count: measured here: cell number, toxicity
# [4] = biological target: Voltage-gated potassium channel subunit beta-2 (Rattus norvegicus) (UniProt P62483); assay: KvBeta enzyme negative modulators, primary screen, biochemical, NADPH fluorescence (AID 622;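 active = fluorescence slope higher than the sample average by over 3 SD, cut at about -0.22 in these data, passing the limit was not always enough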;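 note: slope of raw intensity against log time taken from 70 to 1610 s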); conditions: recombinant KvBeta, 4-cyanobenzaldehyde reduction, at 10 µM, stronger effect = higher value
# Chain of Voltage-gated potassium channel subunit beta-2 (Rattus norvegicus) (P62483 whole entry, looked up): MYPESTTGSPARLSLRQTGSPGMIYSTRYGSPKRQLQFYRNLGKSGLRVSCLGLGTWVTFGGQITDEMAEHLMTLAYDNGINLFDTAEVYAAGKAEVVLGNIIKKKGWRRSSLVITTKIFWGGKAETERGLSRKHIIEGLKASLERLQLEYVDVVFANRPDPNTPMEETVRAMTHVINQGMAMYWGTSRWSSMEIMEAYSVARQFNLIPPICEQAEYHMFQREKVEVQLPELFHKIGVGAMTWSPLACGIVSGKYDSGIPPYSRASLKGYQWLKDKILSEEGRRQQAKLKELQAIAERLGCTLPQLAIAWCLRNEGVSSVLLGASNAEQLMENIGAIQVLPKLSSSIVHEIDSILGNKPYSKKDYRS
# [5] = biological target: Voltage-gated potassium channel subunit beta-2 (Rattus norvegicus) (UniProt P62483); assay: KvBeta positive modulators, primary screen, biochemical, NADPH fluorescence (AID 623;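 active = NADPH fluorescence slope more negative than the mean of all samples by about 3 SD, 99.7% confidence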;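 note: fluorescence intensity change per second fitted from 20 to 320 s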); conditions: Recombinant KvBeta, NADPH fluorescence decrease slope, 10 min; at 10 µM; stronger effect = lower value
# [6] = biological target: Muscarinic acetylcholine receptor M4 (Homo sapiens) (UniProt P08173); assay: compounds altering M4/GIRK thallium flux, either direction, primary screen, M4 allosteric agonist project, cell-based, HEK293 M4/GIRK, BTC-AM (AID 625;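 active = fluorescence slope after compound addition differing from the mean of all tested samples at 99.7% confidence, mostly higher but some lower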;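 note: thallium influx through GIRK channels coupled to M4 in HEK293 cells with BTC-AM dye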); conditions: at 10 µM, actives lie on both sides
# Chain of Muscarinic acetylcholine receptor M4 (Homo sapiens) (P08173 whole entry, looked up): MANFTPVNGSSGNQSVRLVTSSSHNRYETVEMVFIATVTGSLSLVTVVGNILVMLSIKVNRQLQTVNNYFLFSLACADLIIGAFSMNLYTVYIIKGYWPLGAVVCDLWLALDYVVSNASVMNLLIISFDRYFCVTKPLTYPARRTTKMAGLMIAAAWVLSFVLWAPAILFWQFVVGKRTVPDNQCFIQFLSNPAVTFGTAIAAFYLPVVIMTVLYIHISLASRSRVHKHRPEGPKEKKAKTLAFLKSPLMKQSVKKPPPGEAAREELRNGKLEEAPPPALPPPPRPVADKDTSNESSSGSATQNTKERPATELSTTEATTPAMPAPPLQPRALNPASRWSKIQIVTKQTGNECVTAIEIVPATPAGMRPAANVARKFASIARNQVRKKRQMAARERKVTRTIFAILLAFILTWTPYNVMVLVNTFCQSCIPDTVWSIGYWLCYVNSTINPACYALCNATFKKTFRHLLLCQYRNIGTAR
# How it was run: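 Material: M4/GIRK1/GIRK2 stable HEK293 cell line. Medium: pH 7.3 thallium assay buffer. Dosing: single compound concentration, 10 µM final. Schedule: 1 h dye loading, 2 min kinetic read. Measured by: kinetic fluorescence with BTC-AM dye. Read-out: post-addition slope, 15–24 s, of baseline-normalized fluorescence. Benchmarks: carbachol and DMSO controls.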
# [7] = inhibitors of Sendai virus-induced IRF3 signaling, primary screen, TLR/RLR signaling modifier project, cell-based, Sendai virus stimulus, luciferase, 10K MLSCN set (AID 602276); conditions: HEK293 RL24 IRF3 luciferase reporter, at 10 µM, stronger effect = higher value;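 note: firefly luciferase from ISG56 promoter only with Renilla not read in this screen; 0% = Sendai virus plus DMSO and 100% = medium plus DMSO without virus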
# [8] = inhibitors of poly I:C-induced TLR3 signaling, primary screen, cell-based, poly I:C stimulus, luciferase, 10K MLSCN set (AID 602277;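 active = inhibition of the reporter signal at or above 50%; inactive = inhibition below 50%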); conditions: HEK293-TLR3 RL24 IRF3 luciferase reporter, at 10 µM, stronger effect = higher value
SMILES,cell count [1],inhibition [1],inhibition of aggregation [2],nuclei count [2] [%],inhibition [3],nuclei count [3] [%],fluorescence slope [4],NADPH fluorescence slope [5],fluorescence slope [6],inhibition [7],inhibition [8]
N#Cc1c(NC(=O)COC(=O)C2CC3C=CC2C3)oc(-c2ccccc2)c1-c1ccccc1 (stereo not given),282,18.4% (inactive),-7.7% (inactive),95.7,-44.1% (inactive),94.6,-0.399 (inactive),-0.000409 (inactive),0.00531 (inactive),-1.94% (inactive),99% (active)
CCn1c(=O)cc(SCC(=O)Nc2cccnc2)c2ccccc21,369,-8.6% (inactive),4.3% (inactive),101,-15.9% (inactive),116,-0.463 (inactive),2.2e-05 (inactive),0.00646 (inactive),2.11% (inactive),-5.54% (inactive)
Cc1ccc(NC(=O)CSc2nnc(CSc3nc(C)cc(C)n3)n2Cc2ccco2)c(C)c1,655,1.6% (inactive),1.3% (inactive),79.3,-23.6% (inactive),108,-0.454 (inactive),5.9e-05 (inactive),0.0102 (inactive),-22% (inactive),-4.45% (inactive)
CCOc1ccccc1Nc1nc2ccccc2[nH]1,327,1.2% (inactive),5.9% (inactive),111,2.9% (inactive),109,-0.524 (inactive),-0.000156 (active),0.00599 (inactive),-18.9% (inactive),-39.8% (inactive)
O=C(NCc1ccccn1)c1ccc2nc(-c3ccco3)c(-c3ccco3)nc2c1,626,-27.2% (inactive),-52.7% (inactive),82.3,-147% (inactive),103,-0.504 (inactive),-2.5e-05 (inactive),0.00242 (inactive),10.9% (inactive),3.28% (inactive)
CCOC(=O)CSc1nc2ccccc2n2cnnc12,315,-1.4% (inactive),13.5% (inactive),103,-4% (inactive),113,-0.327 (inactive),-5.9e-05 (inactive),0.00582 (inactive),2.3% (inactive),8.27% (inactive)
CCSc1ncc(C#N)c(=O)[nH]1,381,3.5% (inactive),-21.7% (inactive),89.7,-53.9% (inactive),102,-0.517 (inactive),-0.000177 (inactive),0.00385 (inactive),2.6% (inactive),6.42% (inactive)
CCCC(=O)Nc1ccc(OCC(=O)OC)cc1,402,-15.4% (inactive),5.1% (inactive),98.2,8% (inactive),84.9,-0.439 (inactive),-1.2e-05 (inactive),0.00585 (inactive),11% (inactive),21.9% (inactive)
Cn1c(=O)c2c(ncn2CC(O)CNc2ccc(Cl)cc2)n(C)c1=O (stereo not given),629,-6.3% (inactive),-15.7% (inactive),100,-104% (inactive),110,-0.447 (inactive),3.3e-05 (inactive),0.00475 (inactive),3.66% (inactive),2.85% (inactive)
CSC1CCCCC1(O)CSc1nc2c(cc1C#N)CCCC2 (stereo not given),306,-7.4% (inactive),9% (inactive),87,-111% (inactive),78.9,-0.411 (inactive),1e-05 (inactive),0.00633 (inactive),21.3% (inactive),13.8% (inactive)
CCN1C(=O)NC(c2cc(Br)ccc2OC)C(C(=O)OC)=C1C (stereo not given),451,-13.1% (inactive),2.4% (inactive),92,-25.6% (inactive),89.2,-0.491 (inactive),3.4e-05 (inactive),0.00605 (inactive),-1.28% (inactive),17.3% (inactive)
COC(=O)C1=C(C)Nc2nnnn2C1c1ccc(Cl)cc1Cl (stereo not given),433,7.3% (inactive),-5.9% (inactive),105,1.2% (inactive),105,-0.482 (inactive),-4.5e-05 (inactive),0.0056 (inactive),13.6% (inactive),19.3% (inactive)
O=C1CC(C(=O)Nc2ccccc2)C2(CCCC2)O1 (stereo not given),425,6% (inactive),2.4% (inactive),106,-80.4% (inactive),110,-0.569 (inactive),-5.8e-05 (inactive),0.00631 (inactive),4.72% (inactive),6.07% (inactive)
O=C(O)c1c[nH]c2ccc(S(=O)(=O)N3CCN(c4ccc(F)cc4)CC3)cc2c1=O,423,-1.1% (inactive),20.5% (inactive),87.5,-183% (inactive),101,-0.566 (inactive),2e-06 (inactive),0.00349 (inactive),1.85% (inactive),0.478% (inactive)
Cc1cc2c(c(=O)n1CCc1ccccc1)C(C(C)C)C(C#N)=C(N)O2 (stereo not given),565,11.2% (inactive),-1.8% (inactive),106,-39% (inactive),123,-0.577 (inactive),-7.9e-05 (inactive),0.00377 (inactive),15.9% (inactive),25.8% (inactive)
